# Results reported in ChEMBL document CHEMBL4052630, “Design, synthesis and evaluation of scutellarein-O-acetamidoalkylbenzylamines as potential multifunctional agents for the treatment of Alzheimer's disease” (Eur J Med Chem, 2017).
# Calls of active or inactive are those of the source. The rule behind the calls is not given here.
# How the values were obtained:
# [1] = organism: Rattus norvegicus; assay: Selectivity index, ratio of IC50 for rat serum BuChE to IC50 for rat cortex homogenate AChE
# Procedure, shortened: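 Modified Ellman assay. AChE from 5% rat cortex homogenate, pre-incubated 5 min with iso-OMPA (4.0 mmol/L). BuChE from 25% rat serum. Enzyme incubated with compound (<1% DMSO) and acetyl- or butyrylthiocholine iodide (1 mmol/L) in phosphate buffer pH 7.4 for 15 min at 37 °C. DTNB added, read at 405 nm. IC50 from 3 independent experiments. Index = BuChE IC50/AChE IC50.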
# [2] = Antioxidant activity assessed as trolox equivalents of AAPH radical scavenging activity at 1 to 10 uM preincubated for 15 mins followed by AAPH addition measured every 60 sec for 90 mins by ORAC-FL assay; assay type: functional
# Procedure, shortened: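 ORAC-FL in 75 mM phosphate buffer pH 7.4. Compound at 1–10 µM with fluorescein (150 nM final), pre-incubated 15 min at 37 °C, then AAPH added (12 mM final). Fluorescence read every minute for 90 min, ex 485/em 535 nm. Curves normalised to the FL+AAPH blank. Trolox standard 1–8 µM. Duplicates, ≥3 independent assays. Results given as µM Trolox equivalent per µM compound.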
# [3] = biological target: Acetylcholinesterase (Electrophorus electricus) (UniProt O42275); assay: Mixed type inhibition of electric eel AChE at 10 to 40 nM preincubated for 15 mins followed by varying levels of acetylthiocholine substrate addition by Lineweaver-Burk plot analysis
# Sequence of Acetylcholinesterase (Electrophorus electricus) (O42275 24-633 limits assumed): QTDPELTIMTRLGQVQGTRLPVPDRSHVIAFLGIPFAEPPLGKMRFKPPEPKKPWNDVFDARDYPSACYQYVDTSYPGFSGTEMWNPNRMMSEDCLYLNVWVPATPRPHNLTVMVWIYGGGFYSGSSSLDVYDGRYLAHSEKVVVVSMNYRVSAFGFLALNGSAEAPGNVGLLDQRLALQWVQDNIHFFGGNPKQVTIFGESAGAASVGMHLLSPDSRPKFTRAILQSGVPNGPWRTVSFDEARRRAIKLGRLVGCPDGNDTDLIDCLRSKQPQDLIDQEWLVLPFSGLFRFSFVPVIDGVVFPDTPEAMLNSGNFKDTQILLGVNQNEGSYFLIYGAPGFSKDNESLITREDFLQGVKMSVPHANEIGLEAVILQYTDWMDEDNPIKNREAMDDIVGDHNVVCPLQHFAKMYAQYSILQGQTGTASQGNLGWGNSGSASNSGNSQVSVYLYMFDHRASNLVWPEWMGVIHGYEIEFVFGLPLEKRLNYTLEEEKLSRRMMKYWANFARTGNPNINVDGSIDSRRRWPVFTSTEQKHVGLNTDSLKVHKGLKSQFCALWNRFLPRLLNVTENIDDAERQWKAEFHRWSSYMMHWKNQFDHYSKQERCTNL
# Procedure, shortened: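 Electric eel AChE (10 µL of 0.5 U/mL) in 0.1 M phosphate pH 8.0 with DTNB, pre-incubated 15 min at 37 °C with three inhibitor concentrations. Acetylthiocholine added at 0.1–0.4 mM and hydrolysis read at 412 nm, with an inhibitor-free control. Lineweaver-Burk plots by weighted least squares; slopes replotted against inhibitor concentration.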
# [4] = Metal chelating activity assessed as compound-Cu2+ complex formation by measuring red shift at 37.5 uM after 30 mins by UV-vis spectrophotometric method
# Procedure, shortened: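 UV absorption scanned from 200 to 600 nm after 30 min at room temperature in methanol. Compound and each metal salt (CuCl2, ZnCl2, AlCl3, FeSO4) were at 37.5 µM final. Spectra compared with and without metal.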
# [5] = Metal chelating activity assessed as mole fraction of compound required to show 1:1 stoichiometry for Cu2+-compound complex up to 37.5 uM after 30 mins by UV-vis spectrophotometric method
# Procedure, shortened: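 Molar-ratio titration in methanol: compound fixed at 37.5 µM final with CuCl2 at 3.75-93.75 µM final. Absorbance at 386 nm taken after numerical subtraction of CuCl2 and compound spectra, and plotted against mole fraction of compound. Stoichiometry taken from the intersection of two straight lines.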
# [6] = biological target: Amyloid-beta precursor protein (Homo sapiens) (UniProt P05067); assay: Inhibition of amyloid beta (1 to 42) (unknown origin) self aggregation at 25 uM after 24 hrs by ThT-based fluorometric method relative to control
# Sequence of Amyloid-beta precursor protein (Homo sapiens) (P05067 whole entry): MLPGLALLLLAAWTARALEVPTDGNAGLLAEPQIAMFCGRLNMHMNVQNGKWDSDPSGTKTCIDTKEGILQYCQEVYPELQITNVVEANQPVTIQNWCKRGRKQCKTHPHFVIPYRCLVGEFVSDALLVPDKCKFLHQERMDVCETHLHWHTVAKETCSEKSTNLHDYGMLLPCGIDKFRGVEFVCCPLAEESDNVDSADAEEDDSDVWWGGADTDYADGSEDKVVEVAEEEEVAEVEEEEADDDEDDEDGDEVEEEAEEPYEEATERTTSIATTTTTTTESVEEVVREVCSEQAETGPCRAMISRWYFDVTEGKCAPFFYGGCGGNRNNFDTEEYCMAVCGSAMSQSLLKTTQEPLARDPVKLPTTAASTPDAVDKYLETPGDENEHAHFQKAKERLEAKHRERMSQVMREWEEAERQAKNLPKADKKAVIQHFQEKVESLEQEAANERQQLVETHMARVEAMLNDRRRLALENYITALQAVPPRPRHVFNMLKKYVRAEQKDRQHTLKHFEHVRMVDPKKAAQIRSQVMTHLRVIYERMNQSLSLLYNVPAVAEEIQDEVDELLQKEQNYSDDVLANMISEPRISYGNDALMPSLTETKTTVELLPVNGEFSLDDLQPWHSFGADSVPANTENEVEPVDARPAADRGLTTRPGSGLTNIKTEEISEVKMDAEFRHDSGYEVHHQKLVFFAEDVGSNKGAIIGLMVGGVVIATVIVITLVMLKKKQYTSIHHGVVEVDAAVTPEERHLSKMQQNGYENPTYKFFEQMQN
# Procedure, shortened: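 Aβ1-42 (25 µM final) incubated at 37 °C for 24 h ± compound in 50 mM phosphate buffer pH 7.4, with DMSO stocks diluted in buffer. Then 5 µM thioflavin T in 50 mM glycine-NaOH pH 8.5 was added and read at ex 446/em 490 nm. Run in triplicate. % inhibition = (1−IFi/IFc)×100 after background subtraction.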
# [7] = biological target: Amyloid-beta precursor protein (Homo sapiens) (UniProt P05067); assay: Inhibition of amyloid beta (1 to 42) (unknown origin) self aggregation at 50 uM after 24 hrs by ThT-based fluorometric method relative to control
# Procedure, shortened: (§1)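 Aβ1-42 (25 µM final) incubated 24 h at 37 °C with or without compound (1-50 µM) in 50 mM phosphate buffer pH 7.4. Thioflavin T (5 µM in glycine-NaOH pH 8.5) then added, fluorescence read at ex 446/em 490 nm. Inhibition = (1-IFi/IFc)×100 after background subtraction. Run in triplicate.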
# [8] = Metal chelating activity assessed as disaggregation of Cu2+ induced amyloid beta (1 to 42) fibrils at 25 uM treated for 24 hrs post Cu2+ treatment for 24 hrs by ThT-based fluorometric method relative to control
# Procedure, shortened: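 Fibrils preformed from Aβ1-42 (25 µM) plus Cu2+ (25 µM) in 20 mM HEPES pH 6.6, 150 mM NaCl, 24 h at 37 °C. Compound (25 µM) then added for another 24 h at 37 °C. Thioflavin T (5 µM, glycine-NaOH pH 8.5) fluorescence read at ex 446/em 490 nm. Triplicate.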
# [9] = tested on: SH-SY5Y; assay: Cytotoxicity against human SH-SY5Y cells assessed as reduction in cell viability up to 10 uM after 24 hrs by MTT assay; assay type: cell-based
# Procedure, shortened: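 SH-SY5Y cells grown in DMEM with 10% FBS at 37 °C, 5% CO2, seeded 4 × 10^4 cells/well and incubated 24 h. Compounds given at 1, 10 and 100 µM (1% DMSO final) for 24 h. MTT (5 mg/ml) added for 4 h, cells lysed overnight in DMF/SDS, absorbance read at 590 nm against control. Three independent experiments.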
# [10] = tested on: Mus musculus; assay: Reversal of scopolamine-induced memory impairment in Kunming mouse assessed as step-down latency time at 7.33 mg/kg, po administered 60 mins prior to training trial followed by scopolamine challenge at 30 mins post dose measured 24 hrs after training trial by passive avoidance test; assay type: functional
# Procedure, shortened: (§2)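 Kunming mice, 18–22 g, six weeks old, either sex; 10 per group. Oral dosing 1 h before training (test compound 3.67, 7.33, 22 mg/kg; donepezil 5.0 mg/kg), scopolamine 3 mg/kg i.p. 30 min later. Training: 0.5 mA, 2 s foot shock on stepping off the block. Step-down latency measured 24 h later. Mean ± SEM.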
# [11] = tested on: Mus musculus; assay: Reversal of scopolamine-induced memory impairment in Kunming mouse assessed as step-down latency time at 22 mg/kg, po administered 60 mins prior to training trial followed by scopolamine challenge at 30 mins post dose measured 24 hrs after training trial by passive avoidance test; assay type: functional; procedure, shortened: as §2
# [12] = biological target: Amyloid-beta precursor protein (Homo sapiens) (UniProt P05067); assay: Inhibition of amyloid beta (1 to 42) (unknown origin) self-induced aggregation after 24 hrs by ThT-based fluorometric method; procedure, shortened: as §1
# [13] = Solubility of the compound in DMEM in presence of 10% FBS; assay type: physicochemical
compound,measurement,setting,value
CCN(CCCCNC(=O)COc1ccc(-c2cc(=O)c3c(O)c(OC)c(OC)cc3o2)cc1)Cc1ccccc1OC,Ratio IC50,[1],> 9800
same,Activity,[2],1.13 equiv
same,inhibition,[3],Active
same,Activity,[4],Active
same,Activity,[5],0.99 molar ratio
same,inhibition,[6],57.1%
same,inhibition,[7],75.2%
same,Activity,[8],66.3%
same,Activity,[9],Non-Toxic
same,Time,[10],194.3 s
same,Time,[11],176.4 s
same,inhibition,[12],Dose-dependent effect
same,solubility,[13],Insoluble
